How the values were obtained:
Conditions in all cases: in vivo
[1] = species on record: Mus musculus; assay: Distribution of compound in lungs tissue of mice after 24 hr injection time was determined; format: ADME, organism-based, Lung
Procedure, shortened: (§1)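 Healthy athymic nude mice (balb/c nu/nu, 20–25 g, both sexes) received 50–400 KBq radioiodinated bisphosphonate in 100 µL phosphate buffer pH 6–7 by tail-vein injection. Three animals were sacrificed per time point. Tissues were excised, weighed and gamma-counted. Values are % injected dose per gram tissue, mean ± 1 SD, n = 3.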

[2] = species on record: Mus musculus; assay: Distribution of compound in skull tissue of mice after 24 hr injection time was determined; format: ADME, organism-based; procedure, shortened: as §1
[3] = species on record: Mus musculus; assay: Distribution of compound in kidneys tissue of mice after 24 hr injection time was determined; format: ADME, organism-based, Kidney; procedure, shortened: as §1
[4] = species on record: Mus musculus; assay: Distribution of compound in liver tissue of mice after 24 hr injection time was determined; format: ADME, organism-based; procedure, shortened: as §1
[5] = species on record: Mus musculus; assay: Distribution of compound in heart tissue of mice after 24 hr injection time was determined; format: ADME, organism-based; procedure, shortened: as §1
[6] = species on record: Mus musculus; assay: Distribution of compound in intestine tissue of mice after 24 hr injection time was determined; format: ADME, organism-based; procedure, shortened: as §1
[7] = species on record: Mus musculus; assay: Distribution of compound in spleen tissue of mice after 24 hr injection time was determined; format: ADME, organism-based; procedure, shortened: as §1
[8] = species on record: Mus musculus; assay: Distribution of compound in stomach tissue of mice after 24 hr injection time was determined; format: ADME, organism-based; procedure, shortened: as §1
[9] = species on record: Mus musculus; assay: Distribution of compound in thyroid tissue of mice after 24 h injection time was determined; format: ADME, organism-based, Thyroid gland
Procedure, shortened: (§2)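 Healthy athymic nude balb/c nu/nu mice (20–25 g) received 50–400 KBq radioiodinated bisphosphonate in 100 μL phosphate buffer, pH 6–7, by tail-vein injection. Three animals were sacrificed per time point. Thyroid-containing tissue was excised, weighed and gamma-counted. Values are % of injected dose, mean ± 1 SD of three mice.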

[10] = species on record: Mus musculus; assay: Distribution of compound in blood tissue of mice after 24 hr injection time was determined; format: ADME, organism-based; procedure, shortened: as §1
[11] = species on record: Mus musculus; assay: Distribution of compound in femur tissue of mice after 24 hr injection time was determined; format: ADME, organism-based; procedure, shortened: as §1
[12] = species on record: Mus musculus; assay: Distribution of compound in liver tissue of mice after 5 hr injection time was determined; format: ADME, organism-based; procedure, shortened: as §1
[13] = species on record: Rattus norvegicus; assay: Distribution of compound in liver tissue of rats after 24 hr injection time was determined; format: ADME, organism-based
Procedure, shortened: (§3)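 Healthy congenitally athymic nude rats (Han rnu/rnu Rowett, 60 g, both sexes) received 0.4 MBq radioiodinated bisphosphonate in 200 µL phosphate buffer pH 7 via tail vein. Three rats were sacrificed 24 h post-injection. Excised organs were weighed and gamma-counted. Values are % injected dose per gram tissue, mean ± 1 SD of three rats.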

[14] = species on record: Rattus norvegicus; assay: Distribution of compound in lung tissue of rats after 24 hr injection time was determined; format: ADME, organism-based; procedure, shortened: as §3
[15] = species on record: Mus musculus; assay: Distribution of compound in lungs tissue of mice after 0.5 h injection time was determined; format: ADME, organism-based, Lung; procedure, shortened: as §1
[16] = species on record: Mus musculus; assay: Distribution of compound in lungs tissue of mice after 2 hr injection time was determined; format: ADME, organism-based, Lung; procedure, shortened: as §1
[17] = species on record: Mus musculus; assay: Distribution of compound in lungs tissue of mice after 5 hr injection time was determined; format: ADME, organism-based, Lung; procedure, shortened: as §1
[18] = species on record: Mus musculus; assay: Distribution of compound in skull tissue of mice after 0.5 hr injection time was determined; format: ADME, organism-based; procedure, shortened: as §1
[19] = species on record: Mus musculus; assay: Distribution of compound in skull tissue of mice after 2 hr injection time was determined; format: ADME, organism-based; procedure, shortened: as §1
[20] = species on record: Mus musculus; assay: Distribution of compound in skull tissue of mice after 5 h injection time was determined; format: ADME, organism-based; procedure, shortened: as §1
[21] = species on record: Rattus norvegicus; assay: Distribution of compound in skull tissue of rats after 24 hr injection time was determined; format: ADME, organism-based; procedure, shortened: as §3
[22] = species on record: Mus musculus; assay: Distribution of compound in spleen tissue of mice after 0.5 hr injection time was determined; format: ADME, organism-based; procedure, shortened: as §1
[23] = species on record: Mus musculus; assay: Distribution of compound in kidneys tissue of mice after 0.5 hr injection time was determined; format: ADME, organism-based, Kidney; procedure, shortened: as §1
[24] = species on record: Mus musculus; assay: Distribution of compound in kidneys tissue of mice after 2 hr injection time was determined; format: ADME, organism-based, Kidney; procedure, shortened: as §1
[25] = species on record: Mus musculus; assay: Distribution of compound in kidneys tissue of mice after 5 hr injection time was determined; format: ADME, organism-based, Kidney; procedure, shortened: as §1
[26] = species on record: Mus musculus; assay: Distribution of compound in liver tissue of mice after 0.5 hr injection time was determined; format: ADME, organism-based; procedure, shortened: as §1
[27] = species on record: Mus musculus; assay: Distribution of compound in heart tissue of mice after 2 hr injection time was determined; format: ADME, organism-based; procedure, shortened: as §1
[28] = species on record: Mus musculus; assay: Distribution of compound in heart tissue of mice after 5 hr injection time was determined; format: ADME, organism-based; procedure, shortened: as §1
[29] = species on record: Rattus norvegicus; assay: Distribution of compound in heart tissue of rats after 24 hr injection time was determined; format: ADME, organism-based; procedure, shortened: as §3
[30] = species on record: Mus musculus; assay: Distribution of compound in intestine tissue of mice after 0.5 hr injection time was determined; format: ADME, organism-based; procedure, shortened: as §1
[31] = species on record: Mus musculus; assay: Distribution of compound in intestine tissue of mice after 2 hr injection time was determined; format: ADME, organism-based; procedure, shortened: as §1
[32] = species on record: Mus musculus; assay: Distribution of compound in intestine tissue of mice after 5 hr injection time was determined; format: ADME, organism-based; procedure, shortened: as §1
[33] = species on record: Rattus norvegicus; assay: Distribution of compound in intestine tissue of rats after 24 hr injection time was determined; format: ADME, organism-based; procedure, shortened: as §3
[34] = species on record: Rattus norvegicus; assay: Distribution of compound in kidney tissue of rats after 24 hr injection time was determined; format: ADME, organism-based; procedure, shortened: as §3
[35] = species on record: Mus musculus; assay: Distribution of compound in spleen tissue of mice after 2 hr injection time was determined; format: ADME, organism-based; procedure, shortened: as §1
[36] = species on record: Mus musculus; assay: Distribution of compound in spleen tissue of mice after 5 h injection time was determined; format: ADME, organism-based; procedure, shortened: as §1
[37] = species on record: Rattus norvegicus; assay: Distribution of compound in spleen tissue of rats after 24 hr injection time was determined; format: ADME, organism-based; procedure, shortened: as §3
[38] = species on record: Mus musculus; assay: Distribution of compound in stomach tissue of mice after 0.5 hr injection time was determined; format: ADME, organism-based; procedure, shortened: as §1
[39] = species on record: Mus musculus; assay: Distribution of compound in stomach tissue of mice after 2 hr injection time was determined; format: ADME, organism-based; procedure, shortened: as §1
[40] = species on record: Mus musculus; assay: Distribution of compound in stomach tissue of mice after 5 hr injection time was determined; format: ADME, organism-based; procedure, shortened: as §1
[41] = species on record: Rattus norvegicus; assay: Distribution of compound in stomach tissue of rats after 24 hr injection time was determined; format: ADME, organism-based; procedure, shortened: as §3
[42] = species on record: Mus musculus; assay: Distribution of compound in thyroid tissue of mice after 0.5 hr injection time was determined; format: ADME, organism-based, Thyroid gland; procedure, shortened: as §2
[43] = species on record: Mus musculus; assay: Distribution of compound in thyroid tissue of mice after 2 hr injection time was determined; format: ADME, organism-based, Thyroid gland; procedure, shortened: as §2
[44] = species on record: Mus musculus; assay: Distribution of compound in thyroid tissue of mice after 5 h injection time was determined; format: ADME, organism-based, Thyroid gland; procedure, shortened: as §2
[45] = species on record: Rattus norvegicus; assay: Distribution of compound in thyroid tissue of rats after 24 hr injection time was determined; format: ADME, organism-based, Thyroid gland
Procedure, shortened: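 Healthy congenitally athymic nude rats (Han rnu/rnu Rowett, 60 g) received 0.4 MBq radioiodinated bisphosphonate in 200 μL phosphate buffer, pH 7, by tail-vein injection. Three rats were sacrificed 24 h after injection. Thyroid-containing tissue was excised, weighed and gamma-counted. Values are % of injected dose, mean ± 1 SD of three rats.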

[46] = species on record: Mus musculus; assay: Distribution of compound in blood tissue of mice after 0.5 hr injection time was determined; format: ADME, organism-based; procedure, shortened: as §1
[47] = species on record: Mus musculus; assay: Distribution of compound in blood tissue of mice after 2 hr injection time was determined; format: ADME, organism-based; procedure, shortened: as §1
[48] = species on record: Mus musculus; assay: Distribution of compound in blood tissue of mice after 5 h injection time was determined; format: ADME, organism-based; procedure, shortened: as §1
[49] = species on record: Rattus norvegicus; assay: Distribution of compound in blood tissue of rats after 24 hr injection time was determined; format: ADME, organism-based; procedure, shortened: as §3
[50] = species on record: Mus musculus; assay: Distribution of compound in femur tissue of mice after 0.5 hr injection time was determined; format: ADME, organism-based; procedure, shortened: as §1
[51] = species on record: Mus musculus; assay: Distribution of compound in femur tissue of mice after 2 hr injection time was determined; format: ADME, organism-based; procedure, shortened: as §1
[52] = species on record: Mus musculus; assay: Distribution of compound in femur tissue of mice after 5 hr injection time was determined; format: ADME, organism-based; procedure, shortened: as §1
[53] = species on record: Rattus norvegicus; assay: Distribution of compound in femur tissue of rats after 24 h injection time was determined; format: ADME, organism-based; procedure, shortened: as §3
[54] = species on record: Mus musculus; assay: Distribution of compound in heart tissue of mice after 0.5 hr injection time was determined; format: ADME, organism-based; procedure, shortened: as §1
[55] = species on record: Mus musculus; assay: Distribution of compound in liver tissue of mice after 2 h injection time was determined; format: ADME, organism-based; procedure, shortened: as §1

O=P(O)(O)C(CCc1cccc(I)c1)P(=O)(O)O
Injected [1]: 0.21% | Injected [2]: 10.36% | Injected [3]: 0.85% | Injected [4]: 0.35% | Injected [5]: 0.06% | Injected [6]: 0.05% | Injected [7]: 0.17% | Injected [8]: 0.04% | Injected [9]: 0.02% | Injected [10]: 0.02% | Injected [11]: 8.84%

O=P(O)(O)C(O)(Cc1cccc(I)c1)P(=O)(O)O
Injected [12]: 2.51% | Injected [13]: 0.18% | Injected [14]: 0.05% | Injected [15]: 5.41% | Injected [16]: 1.2% | Injected [1]: 0.54% | Injected [17]: 0.61% | Injected [18]: 24.61% | Injected [19]: 26.49% | Injected [2]: 21.34% | Injected [20]: 19.14% | Injected [21]: 5.84% | Injected [22]: 2.02% | Injected [23]: 18.64% | Injected [24]: 13.3% | Injected [3]: 5.16% | Injected [25]: 7.17% | Injected [26]: 3.88% | Injected [4]: 2.27% | Injected [27]: 0.82% | Injected [5]: 0.18% | Injected [28]: 0.4% | Injected [29]: 0.04% | Injected [30]: 1.07% | Injected [31]: 1% | Injected [6]: 0.16% | Injected [32]: 0.45% | Injected [33]: 0.03% | Injected [34]: 0.36% | Injected [35]: 0.77% | Injected [7]: 0.49% | Injected [36]: 0.47% | Injected [37]: 0.09% | Injected [38]: 3.22% | Injected [39]: 1.79% | Injected [8]: 0.13% | Injected [40]: 0.38% | Injected [41]: 0.05% | Injected [42]: 0.51% | Injected [43]: 0.19% | Injected [9]: 0.06% | Injected [44]: 0.49% | Injected [45]: 0.02% | Injected [46]: 15.92% | Injected [47]: 1.36% | Injected [10]: 0.09% | Injected [48]: 0.82% | Injected [49]: 0.01% | Injected [50]: 45.03% | Injected [51]: 45.54% | Injected [11]: 37.79% | Injected [52]: 30.3% | Injected [53]: 16.44% | Injected [54]: 3.35% | Injected [55]: 3.36%
